Results reported in ChEMBL document CHEMBL3352113, “Cytoprotective pyridinol antioxidants as potential therapeutic agents for neurodegenerative and mitochondrial diseases” (Bioorg Med Chem, 2014).
Calls of active or inactive are those of the source. No cut-off for these calls is given here.

Tests used:
[1] = species on record: Bos taurus; assay: Inhibition of bovine heart mitochondrial NADH oxidase complex I/III/IV assessed as remaining activity at 5 uM by spectrophotometry relative to untreated control
[2] = test system: Lymphocyte; assay: Inhibition of oxidative stress-induced mitochondrial membrane depolarization in diethyl maleate-treated human lymphocytes obtained from FRDA patient assessed as cells with intact mitochondrial membrane potential pretreated for 16 hrs using TMRM by FACS analysis; type: functional, cell-based
[3] = species on record: Bos taurus; assay: Inhibition of bovine heart mitochondrial NADH oxidase complex I/III/IV assessed as remaining activity at 1 uM by spectrophotometry relative to untreated control
[4] = test system: Lymphocyte; assay: Inhibition of ROS generation in diethyl maleate-treated human lymphocytes obtained from FRDA patient compound pretreated for 16 hrs using DCFH-DA by FACS analysis; type: functional, cell-based
Method in brief: (§1)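 FRDA lymphocytes pretreated with compounds at 100, 250 and 500 nM for 16 h, then given DEM for 80 min to raise ROS. Stained with DCFH-DA for 15 min, then DCF fluorescence read by flow cytometry. Reported as % ROS scavenging; mean ± SEM of three experiments run in duplicate.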

[5] = Drug metabolism in bovine liver microsomes at 25 uM after 30 mins by reverse phase HPLC analysis; type: ADME, Bos taurus; conditions: cattle, read-out: Drug metabolism
Method in brief: (§2)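 Compounds incubated 30 min with activated bovine liver microsomes. Remaining parent compound quantified by reversed-phase HPLC and expressed as % recovered; mean ± SD.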

[6] = test system: Lymphocyte; assay: Cytoprotective activity in human lymphocytes obtained from Leigh's syndrome patient assessed as viable cells after 16 hrs by trypan blue exclusion assay; type: functional, cell-based
Method in brief: (§3)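 Lymphocytes from FRDA or Leigh's syndrome patients, grown in RPMI-1640 with 15% fetal calf serum and 2 mM glutamine, kept in log phase. Test agents at 0.1, 0.5 and 2.5 µM; diethyl maleate (DEM) added to deplete glutathione and induce oxidative stress. Viability expressed relative to untreated cells (100%). Values are mean ± SD/SEM as tabulated.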

[7] = test system: Lymphocyte; assay: Increase in ATP production in CoQ10-deficient lymphocytes (unknown origin) assessed as cellular ATP level at 10 uM after 48 hrs using luciferin-luciferase reaction by bioluminescence assay relative to control; type: functional
Method in brief: (§4)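 CoQ10-deficient lymphocyte line GM17932 grown in glucose-free RPMI 1640 with 25 mM galactose, 2 mM glutamine and 10% dialyzed FBS, forcing oxidative phosphorylation. Incubated with compounds at 5, 10 or 25 µM for 48 h. Total intracellular ATP measured by luciferin–luciferase reaction, expressed as % of untreated control.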

[8] = test system: Lymphocyte; assay: Inhibition of oxidative stress-induced mitochondrial membrane depolarization in diethyl maleate-treated human lymphocytes obtained from FRDA patient assessed as cells with intact mitochondrial membrane potential at 500 nM pretreated for 16 hrs using TMRM by FACS analysis (reference value: 95%); type: functional; parameters: scale not given: the % may be the effect or the level left
[9] = test system: Lymphocyte; assay: Inhibition of oxidative stress-induced mitochondrial membrane depolarization in diethyl maleate-treated human lymphocytes obtained from FRDA patient assessed as cells with intact mitochondrial membrane potential at 100 nM pretreated for 16 hrs using TMRM by FACS analysis (reference value: 95%); type: functional; parameters: scale not given: the % may be the effect or the level left
[10] = test system: Lymphocyte; assay: Increase in ATP production in CoQ10-deficient lymphocytes (unknown origin) assessed as cellular ATP level at 5 uM after 48 hrs using luciferin-luciferase reaction by bioluminescence assay relative to control; type: functional; method in brief: as §4
[11] = Metabolic stability in bovine liver microsomes at 25 uM after 30 mins by reverse phase HPLC analysis; type: ADME, Bos taurus; conditions: cattle, read-out: Stability; method in brief: as §2
[12] = test system: Lymphocyte; assay: Cytoprotective activity in human lymphocytes obtained from FRDA patient assessed as viable cells at 0.5 uM after 16 hrs by trypan blue exclusion assay; type: functional; conditions: read-out: Activity; method in brief: as §3
[13] = test system: Lymphocyte; assay: Inhibition of lipid peroxidation in diethyl maleate-treated human lymphocytes obtained from FRDA patient at 100 to 250 nM after 16 hrs using C11-BODIPY581/591 by FACS analysis; type: functional, cell-based
Method in brief: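 FRDA lymphocytes depleted of glutathione with DEM, probed with C11-BODIPY581/591. Green (oxidized) fluorescence read by flow cytometry at 490/510 nm. Median mean fluorescence taken relative to untreated control and converted to % lipid peroxidation scavenging; mean ± SEM, n = 3.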

[14] = test system: Lymphocyte; assay: Inhibition of oxidative stress-induced mitochondrial membrane depolarization in diethyl maleate-treated human lymphocytes obtained from FRDA patient assessed as cells with intact mitochondrial membrane potential at 250 nM pretreated for 16 hrs using TMRM by FACS analysis (reference value: 95%); type: functional; parameters: scale not given: the % may be the effect or the level left
[15] = test system: Lymphocyte; assay: Cytoprotective activity in human lymphocytes obtained from FRDA patient assessed as viable cells at 2.5 uM after 16 hrs by trypan blue exclusion assay; type: functional; conditions: read-out: Activity; method in brief: as §3
[16] = test system: Lymphocyte; assay: Inhibition of ROS generation in diethyl maleate-treated human lymphocytes obtained from FRDA patient compound pretreated at 100 to 500 nM for 16 hrs using DCFH-DA by FACS analysis; type: functional, cell-based; method in brief: as §1
[17] = test system: Lymphocyte; assay: Cytoprotective activity in human lymphocytes obtained from FRDA patient assessed as viable cells after 16 hrs by trypan blue exclusion assay; type: functional, cell-based; method in brief: as §3
[18] = test system: Lymphocyte; assay: Increase in ATP production in CoQ10-deficient lymphocytes (unknown origin) assessed as cellular ATP level at 25 uM after 48 hrs using luciferin-luciferase reaction by bioluminescence assay relative to control; type: functional; method in brief: as §4
[19] = species on record: Bos taurus; assay: Inhibition of bovine heart mitochondrial NADH oxidase complex I/III/IV assessed as remaining activity by spectrophotometry relative to untreated control
[20] = test system: Lymphocyte; assay: Cytoprotective activity in human lymphocytes obtained from FRDA patient assessed as viable cells at 0.1 uM after 16 hrs by trypan blue exclusion assay; type: functional; conditions: read-out: Activity; method in brief: as §3
[21] = test system: Lymphocyte; assay: Cytoprotective activity in human lymphocytes obtained from Leigh's syndrome patient assessed as viable cells at 0.5 uM after 16 hrs by trypan blue exclusion assay; type: functional; conditions: read-out: Activity; method in brief: as §3
[22] = test system: Lymphocyte; assay: Cytoprotective activity in human lymphocytes obtained from Leigh's syndrome patient assessed as viable cells at 0.1 uM after 16 hrs by trypan blue exclusion assay; type: functional; conditions: read-out: Activity; method in brief: as §3
[23] = species on record: Bos taurus; assay: Inhibition of bovine heart mitochondrial NADH oxidase complex I/III/IV assessed as remaining activity at 10 uM by spectrophotometry relative to untreated control
[24] = test system: Lymphocyte; assay: Cytoprotective activity in human lymphocytes obtained from Leigh's syndrome patient assessed as viable cells at 2.5 uM after 16 hrs by trypan blue exclusion assay; type: functional; conditions: read-out: Activity; method in brief: as §3

Row | Compound | Activity [1] [%] | Activity [3] [%] | Activity [6] | Activity [7] [%] | Activity [8] [%] | Activity [9] [%] | Activity [10] [%] | viability at 0.5 µM [12] [%] | inhibition [13] | Activity [14] [%] | viability at 2.5 µM [15] [%] | inhibition [16] | Activity [17] | Activity [18] [%] | inhibition [19] | viability at 0.1 µM [20] [%] | viability at 0.5 µM [21] [%] | viability at 0.1 µM [22] [%] | Activity [23] [%] | viability at 2.5 µM [24] [%] | also measured
1 | CCCCCCCCCCCCCCCCc1c(C)c(N(C)C)nc(C)c1O | 93 | 95 | Dose-dependent effect | 80 | 91 | 62 | 96 | 75 | Active | 83 | 84 | Active | Dose-dependent effect | 37 | Dose-dependent effect | 52 | 56 | 11 | 86 | 85 | inhibition [2]: Dose-dependent effect; inhibition [4]: Dose-dependent effect; metabolised at 0.5 h, 25 µM [5]: 20%; remaining at 0.5 h, 25 µM [11]: 70%
2 | CCCCCCCCCCc1nc(N(C)C)c(C)c(C)c1O | 28 | 35 | Dose-dependent effect | 52 | 90 | 65 | 89 | 74 | Active | 82 | 87 | Active | Dose-dependent effect | 13 | Dose-dependent effect | 36 | 77 | 6 | 13 | 79 | inhibition [2]: Dose-dependent effect; metabolised at 0.5 h, 25 µM [5]: 25%; remaining at 0.5 h, 25 µM [11]: 70%
3 | CCCCCCCCCCCCCCCCc1c(C)c(N2CCC2)nc(C)c1O | 89 | 95 | Dose-dependent effect | 76 | 89 | 55 | 98 | 79 | Active | 72 | 92 | Active | Dose-dependent effect | 50 | Dose-dependent effect | 58 | 95 | 18 | 79 | 92 | remaining at 0.5 h, 25 µM [11]: 95%
4 | Cc1c(N(C)C)nc(CCCCCCCCCCO)c(O)c1C | 9 | 27 | Dose-dependent effect | 20 | 50 | 24 | 50 | 28 | inactive | 36 | 87 | inactive | Dose-dependent effect | 3 | Dose-dependent effect | 17 | 36 | 20 | 6 | 74 | metabolised at 0.5 h, 25 µM [5]: 60%
